This note sets out measurements from ChEMBL document CHEMBL3102807, “Angustifonines A and B, cytotoxic bisindole alkaloids from Bousigonia angustifolia” (J Nat Prod, 2014).

Format in all cases: functional, cell-based
One experiment concerns MCF7. As to the kind of experiment: Cytotoxicity against human MCF7 cells after 48 hrs by MTT assay. The conditions noted are these: MCF7, 48 h. The method in brief:
(§1)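 Cells kept in RPMI-1640 or DMEM with 10% FBS, 37 °C, 5% CO2; adherent cells allowed to attach 12 h in 96-well plates. Exposed in triplicate to 0.0625, 0.32, 1.6, 8 and 40 μM for 48 h, cisplatin and paclitaxel as positive controls. MTT (100 μg/well) added for 4 h at 37 °C, lysis in 20% SDS/50% DMF, OD at 595 nm; IC50 by Reed–Muench method.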

The subject of the next experiment is SMMC-7721. The experiment in a line: Cytotoxicity against human SMMC7721 cells after 48 hrs by MTT assay. Particulars: SMMC-7721, 48 h. The method in brief:
as §1

The subject of a further experiment is HL-60. The experiment in a line: Cytotoxicity against human HL60 cells after 48 hrs by MTT assay. The conditions noted are these: HL-60, 48 h. The method in brief:
as §1

A further experiment relates to SW480. The experiment in a line: Cytotoxicity against human SW480 cells after 48 hrs by MTT assay. The conditions noted are these: SW480, 48 h. The method in brief: as §1
Another experiment has as its system A549. As to the kind of experiment: Cytotoxicity against human A549 cells after 48 hrs by MTT assay. Particulars: A549, 48 h. The essentials: as §1

On to `CC[C@]12C=CCN3Cc4c(n(c5ccccc5c4=O)[C@@H](c4cc5c(cc4OC)NC4=C(C(=O)OC)C[C@]6([C@@H](C)O)C=CCN7CC[C@@]45[C@@H]76)C1)[C@@H]32`, for which the IC50 stood at 12.1 µM in the experiment with MCF7; 15.3 µM with SMMC-7721; 9.6 µM with HL-60; 13.9 µM in the experiment with SW480; 16.2 µM with A549.

On to `CC(=O)O[C@H]1C(=O)[C@@]2(C)[C@H]([C@H](OC(=O)c3ccccc3)[C@]3(O)C[C@H](OC(=O)[C@H](O)[C@@H](NC(=O)c4ccccc4)c4ccccc4)C(C)=C1C3(C)C)[C@]1(OC(C)=O)CO[C@@H]1C[C@@H]2O` [PACLITAXEL], for which the IC50 in the experiment with MCF7, with SMMC-7721, in the experiment with HL-60, in the experiment on SW480 and in the experiment with A549 was < 0.008 µM each time.

For `CC[C@]12C=CCN3Cc4c(n(c5ccccc5c4=O)[C@@H](c4cc5c(cc4OC)NC4=C(C(=O)OC)C[C@]6(CC)C=CCN7CC[C@@]45[C@@H]76)C1)[C@@H]32`, the IC50 in the experiment on MCF7 was 3.61 µM; in the experiment with SMMC-7721, 10.6 µM; in the experiment on HL-60, 3.03 µM; in the experiment on SW480 it was 2.71 µM; in the experiment with A549, 7.23 µM.
